Test results: ChEMBL document CHEMBL3352586, “Pyridyl benzamides as a novel class of potent inhibitors for the kinetoplastid Trypanosoma brucei” (J Med Chem, 2014)
Values after ≈ are worked out from the molar mass of the structure shown.

Key:
Liver microsome [1] = experiment: Intrinsic clearance in human liver microsomes at 1 uM after 60 mins by LC-MS analysis; type: ADME; details: 1 h
Method in brief: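 In vitro intrinsic clearance was measured in human liver microsomes and expressed per mg protein. A hepatic extraction ratio (E_H) was predicted from the in vitro data.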

[2] = Plasma protein binding in human […] by chromatographic method; type: ADME, cell-free; details: read-out: PPB (converted)
Method in brief: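 Human plasma protein binding was estimated by a chromatographic method.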

[3] = test system: Trypanosoma brucei brucei; experiment: Antimicrobial activity against bloodstream form of Trypanosoma brucei brucei 427 after 48 hrs by alamar blue assay; type: functional, organism-based; details: Trypanosoma brucei, 427, 48 h
Plasmodium falciparum = experiment: Antimicrobial activity against erythrocytic stage of Plasmodium falciparum NF54 infected in human washed RBC assessed as [3H]-hypoxanthine incorporation incubated for 48 hrs prior to [3H]-hypoxanthine addition measured after 24 hrs by liquid scintillation counting analysis; type: functional, organism-based
L6 = experiment: Cytotoxicity against rat L6 cells after 70 hrs by alamar blue assay; type: cell-based; details: L6, 70 h
Method in brief: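 Cytotoxicity on the rat skeletal myoblast L-6 strain, with podophyllotoxin as reference drug.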

[4] = Selectivity index, ratio of IC50 for HEK293 cells to IC50 for Trypanosoma brucei brucei 427; type: toxicity, cell-based; details: human, read-out: Ratio IC50
[5] = Kinetic solubility of the compound at 10 mg/ml at pH 2 by nephelometry; type: physicochemical; details: buffer, read-out: Kinetic_solubility
Method in brief: (§1)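 Kinetic solubility was read by nephelometry at pH 2 and pH 6.5 and reported as μg/mL ranges.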

[6] = Partition coefficient, log D of the compound at pH 7.4 by HPLC method; type: physicochemical; details: octanol/water
Method in brief: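 Distribution coefficient at pH 7.4 was measured chromatographically.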

Leishmania donovani = experiment: Antimicrobial activity against amastigote form of Leishmania donovani MHOM/ET/67/L82 after 70 hrs by alamar blue assay; type: functional, organism-based; details: MHOM/ET/67/L82, 70 h
Method in brief: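 Leishmania donovani MHOM-ET-67/L82 axenic amastigotes, with miltefosine as reference drug.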

[7] = test system: Trypanosoma brucei rhodesiense; experiment: Antimicrobial activity against bloodstream form of Trypanosoma brucei rhodesiense STIB 900 after 70 hrs by alamar blue assay; type: functional, organism-based; details: STIB 900, 70 h
Method in brief: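 Trypanosoma brucei rhodesiense STIB 900 bloodstream-form trypomastigotes, with melarsoprol as reference drug.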

[8] = Kinetic solubility of the compound at 10 mg/ml at pH 6.5 by nephelometry; type: physicochemical; details: buffer, read-out: Kinetic_solubility; method in brief: as §1
Trypanosoma cruzi = experiment: Antimicrobial activity against amastigote form of Trypanosoma cruzi Tulahuen C2C4 infected in rat L6 cells after 96 hrs by microscopic analysis; details: Tulahuen C2C4, L6, 96 h
[9] = test system: Trypanosoma brucei brucei; experiment: Antimicrobial activity against bloodstream form of Trypanosoma brucei brucei 427 at 10 uM after 48 hrs by alamar blue assay; type: functional; details: Trypanosoma brucei, 427, 48 h
Liver microsome [10] = experiment: Drug metabolism in human liver microsomes assessed as M+32 formation at 1 uM after 60 mins by LC-MS analysis in presence of NADPH/UDPGA; type: ADME; details: 1 h
Liver microsome [11] = experiment: Drug metabolism in human liver microsomes assessed as M+16(I) formation at 10 uM after 60 mins by LC-MS analysis in presence of NADPH; details: 1 h
Liver microsome [12] = experiment: Drug metabolism in human liver microsomes assessed as M+16(II) formation at 10 uM after 60 mins by LC-MS analysis in presence of NADPH; details: 1 h
Liver microsome [13] = experiment: Drug metabolism in human liver microsomes assessed as M-2 formation at 10 uM after 60 mins by LC-MS analysis in presence of NADPH; details: 1 h
Liver microsome [14] = experiment: Drug metabolism in human liver microsomes at 1 uM after 60 mins in absence of NADPH/UDPGA by LC-MS analysis; type: ADME; details: 1 h
Liver microsome [15] = experiment: Drug metabolism in human liver microsomes assessed as M+32 formation at 10 uM after 60 mins by LC-MS analysis in presence of NADPH; details: 1 h
Liver microsome [16] = experiment: Drug metabolism in human liver microsomes assessed as M+16(II) formation at 1 uM after 60 mins by LC-MS analysis in presence of NADPH/UDPGA; type: ADME; details: 1 h
[17] = Selectivity index, ratio of IC50 for rat L6 cells to IC50 for bloodstream form of Trypanosoma brucei rhodesiense STIB 900; type: toxicity, cell-based; details: read-out: Ratio IC50
Method in brief: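 Bloodstream-form trypomastigotes of T. b. rhodesiense STIB 900 run with melarsoprol as reference drug. The counter-screen used the rat skeletal myoblast L-6 line, with podophyllotoxin as reference. The index is the L-6 IC50 divided by the parasite IC50.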

[18] = test system: Trypanosoma brucei brucei; experiment: Trypanocidal activity against Trypanosoma brucei brucei after 48 hrs by hemocytometry relative to control; type: functional
Method in brief: (§2)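 T.b. brucei parasites were seeded and held 24 h at 37 °C/5% CO₂. Compounds were diluted in DMEM and added to give the MIC, defined as the lowest concentration at the plateau (>95% activity) of the Alamar blue assay. Wells were viewed by microscope after 24, 48 and 72 h, and sampled wells were counted by hemocytometer. Percentage killed was taken against puromycin (1.15 μM) and 0.4% DMSO controls, in duplicate.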

[19] = test system: Trypanosoma brucei brucei; experiment: Trypanocidal activity against Trypanosoma brucei brucei after 72 hrs by hemocytometry relative to control; type: functional; method in brief: as §2
[20] = test system: Trypanosoma brucei brucei; experiment: Trypanocidal activity against Trypanosoma brucei brucei after 24 hrs by hemocytometry relative to control; type: functional; method in brief: as §2
Liver microsome [21] = experiment: Drug metabolism in human liver microsomes assessed as M+16 formation at 10 uM after 60 mins by LC-MS analysis in presence of NADPH/UDPGA; details: 1 h
Liver microsome [22] = experiment: Drug metabolism in human liver microsomes assessed as M+16 formation at 10 uM after 60 mins by LC-MS analysis in presence of NADPH; details: 1 h
Liver microsome [23] = experiment: Drug metabolism in human liver microsomes assessed as M-111 formation at 1 uM after 60 mins by LC-MS analysis in presence of NADPH; type: ADME; details: 1 h
Liver microsome [24] = experiment: Drug level in human liver microsomes treated with N-(5-fluoropyridin-2-yl)-2-methylbenzamide at 10 uM after 60 mins by LC-MS analysis in presence of NADPH; details: 1 h
Liver microsome [25] = experiment: Drug level in human liver microsomes treated with N-(4-chloropyridin-2-yl)-3-fluoro-2-methylbenzamide at 1 uM after 60 mins by LC-MS analysis in presence of NADPH; type: ADME; details: 1 h

CLint (Liver microsome [1]) | fraction unbound [2] | IC50 [3] | IC50 (Plasmodium falciparum) | solubility kinetic [5] | logD [6] | IC50 [7] | solubility kinetic [8] | IC50 (Trypanosoma cruzi) | SMILES | IC50 (L6) | selectivity ratio [4] | IC50 (Leishmania donovani) | Activity [18] | Activity [19] | Activity [20] | other results
129 µL/min/mg | 0.299 | 2.1 µM | 124 µM | > 100 µg/mL | 2.8 | 0.36 µM | 25 µg/mL (≈ 110 µM) | 173 µM | Cc1ccnc(NC(=O)c2ccccc2C)c1 | 146 µM | > 37 | > 133 µM |  |  |  | 
128 µL/min/mg | 0.134 | 2.1 µM | 88 µM | 25 µg/mL (≈ 101 µM) | 3.4 | 0.61 µM | 12.5 µg/mL (≈ 50.7 µM) | 168 µM | Cc1ccccc1C(=O)Nc1cc(Cl)ccn1 | 224 µM | > 38 | 168 µM |  |  |  | 
43 µL/min/mg | 0.44 |  |  | 25 µg/mL (≈ 109 µM) | 2.7 |  | 25 µg/mL (≈ 109 µM) |  | Cc1ccccc1C(=O)Nc1ccc(F)cn1 |  |  |  |  |  |  | inhibition at 10 µM [9]: 33%; Drug metabolism (Liver microsome [10]): metabolite_detected; Drug metabolism (Liver microsome [11]): metabolite_detected; Drug metabolism (Liver microsome [12]): metabolite_detected; Drug metabolism (Liver microsome [13]): metabolite_detected; Drug metabolism (Liver microsome [14]): metabolite_notdetected; Drug metabolism (Liver microsome [15]): metabolite_detected; Drug metabolism (Liver microsome [16]): metabolite_detected
97 µL/min/mg | 0.119 | 1.1 µM | 48 µM | > 100 µg/mL | 3.2 | 0.045 µM | > 100 µg/mL | 100 µM | Cc1cc(Br)ccc1C(=O)Nc1ccccn1 | 193 µM | 60 | > 103 µM |  |  |  | selectivity ratio [17]: > 4000
254 µL/min/mg | 0.283 | 0.47 µM |  | 12.5 µg/mL (≈ 47.2 µM) | 2.3 |  | 12.5 µg/mL (≈ 47.2 µM) |  | Cc1c(F)cccc1C(=O)Nc1cc(Cl)ccn1 |  | 177 |  | 83.7% | 98.8% | 64.23% | Drug metabolism (Liver microsome [10]): metabolite_detected; Drug metabolism (Liver microsome [21]): metabolite_detected; Drug metabolism (Liver microsome [22]): metabolite_detected; Drug metabolism (Liver microsome [23]): metabolite_detected; Drug metabolism (Liver microsome [15]): metabolite_detected

The remaining lines, values behind:

SMILES | CLint (Liver microsome [1]) | fraction unbound [2] | IC50 [3] | IC50 (Plasmodium falciparum) | solubility kinetic [5] | logD [6] | IC50 [7] | solubility kinetic [8] | IC50 (Trypanosoma cruzi) | IC50 (L6) | selectivity ratio [4] | IC50 (Leishmania donovani) | Activity [18] | Activity [19] | Activity [20] | other results
Cc1ccccc1C(=O)Nc1cc(C#Cc2ccccc2)ccn1 | 27 µL/min/mg | 0.017 | 1.7 µM | 9.7 µM | 1.6 µg/mL (≈ 5.12 µM) | 4.7 | 0.061 µM | < 1.6 µg/mL | 71 µM | 198 µM | > 51 | > 96 µM |  |  |  | 
Cc1c(C(=O)Nc2ccccn2)ccc(F)c1F | 154 µL/min/mg | 0.361 | 0.41 µM | 17 µM | 50 µg/mL (≈ 201 µM) | 2.8 | 0.1 µM | 25 µg/mL (≈ 101 µM) | 176 µM | 308 µM | 205 | > 121 µM | 99.95% | 99.9% | 92% | 
Cc1ccccc1C(=O)N(O)c1ccc(F)cn1 |  |  |  |  |  |  |  |  |  |  |  |  |  |  |  | Drug metabolism (Liver microsome [24]): metabolite_detected
Cc1ccccc1C(=O)Nc1ccc(O)cn1 |  |  |  |  |  |  |  |  |  |  |  |  |  |  |  | Drug metabolism (Liver microsome [24]): metabolite_detected
Cc1c(F)cccc1C(N)=O |  |  |  |  |  |  |  |  |  |  |  |  |  |  |  | Drug metabolism (Liver microsome [25]): metabolite_detected
N=C(N)c1ccc(OCCCCCOc2ccc(C(=N)N)cc2)cc1 [PENTAMIDINE] |  |  |  |  |  |  |  |  |  |  |  |  | 100% | 100% | 58.1% | 
COc1ccc(C[C@H](N)C(=O)N[C@H]2[C@@H](O)[C@H](n3cnc4c(N(C)C)ncnc43)O[C@@H]2CO)cc1 [PUROMYCIN] |  |  |  |  |  |  |  |  |  |  |  |  | 100% | 100% | 100% | 
